Data published in ChEMBL document CHEMBL1128490, “(+/-)-(Z)-2-(aminomethyl)-1-phenylcyclopropanecarboxamide derivatives as a new prototype of NMDA receptor antagonists” (J Med Chem, 1995).

Assays:
Mus musculus [1] = assay: Percentage protection against NMDA-induced lethality in mice by the compound at 40 mg/Kg administered ip 60 mins before iv administration of NMDA in the lethal dose of 90 mg/Kg.; type: functional
In short: (§1)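 Male ddY mice (20-28 g), groups of 10, given test compound in saline by intraperitoneal injection. 60 min later they were challenged with a lethal intravenous dose of NMDA (90 mg/kg) in saline. The read-out is protection from NMDA-induced death.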

Glutamate NMDA receptor = assay: Inhibition of [3H]MK-801 binding to NMDA receptor of rat cerebral cortical synaptic membrane
Mus musculus [2] = assay: Percentage protection against NMDA-induced lethality in mice by the compound at 20 mg/Kg administered ip 60 mins before iv administration of NMDA in the lethal dose of 90 mg/Kg.; type: functional; in short: as §1

IC50 (Glutamate NMDA receptor) [µM]	SMILES	Protection (Mus musculus [1]) [%]	Protection (Mus musculus [2]) [%]
> 100	CCN(CC)C(=O)[C@@]1(c2ccccc2)C[C@H]1CN=[N+]=[N-]	–	–
> 100	CCN(CC)C(=O)[C@@]1(c2ccccc2)C[C@H]1C=O	–	–
> 100	CCOC(=O)[C@@]1(c2ccccc2)C[C@H]1CN	–	–
> 100	CCN(CC)C(=O)[C@@]1(c2ccccc2)C[C@H]1Cn1ccnc1C	–	–
> 100	CCN(CC)C(=O)[C@@]1(c2ccccc2)C[C@H]1CO	–	–
> 100	NC[C@@H]1C[C@@]1(C(=O)O)c1ccccc1	–	–

SMILES	IC50 (Glutamate NMDA receptor) [µM]	Protection (Mus musculus [1]) [%]	Protection (Mus musculus [2]) [%]
CCN(CC)C(=O)[C@@]1(c2ccccc2)C[C@H]1CN(C)C	88	40	10
CCN(CC)C(=O)[C@@]1(c2ccccc2)C[C@H]1CCN	10	20	30
CCN(CC)C(=O)[C@@]1(c2ccccc2)C[C@H]1CNC	13	30	20
CCN(CC)C(=O)[C@@]1(c2ccccc2)C[C@H]1CN [LEVOMILNACIPRAN]	6.3	100	60
